{"source": "ChEMBL document CHEMBL4266033", "about": "“Neolymphostin A Is a Covalent Phosphoinositide 3-Kinase (PI3K)/Mammalian Target of Rapamycin (mTOR) Dual Inhibitor That Employs an Unusual Electrophilic Vinylogous Ester” (J Med Chem, 2018)", "key": {"[1]": {"biological_target": "Epidermal growth factor receptor (Homo sapiens) (UniProt P00533)", "sequence (P00533 whole entry)": "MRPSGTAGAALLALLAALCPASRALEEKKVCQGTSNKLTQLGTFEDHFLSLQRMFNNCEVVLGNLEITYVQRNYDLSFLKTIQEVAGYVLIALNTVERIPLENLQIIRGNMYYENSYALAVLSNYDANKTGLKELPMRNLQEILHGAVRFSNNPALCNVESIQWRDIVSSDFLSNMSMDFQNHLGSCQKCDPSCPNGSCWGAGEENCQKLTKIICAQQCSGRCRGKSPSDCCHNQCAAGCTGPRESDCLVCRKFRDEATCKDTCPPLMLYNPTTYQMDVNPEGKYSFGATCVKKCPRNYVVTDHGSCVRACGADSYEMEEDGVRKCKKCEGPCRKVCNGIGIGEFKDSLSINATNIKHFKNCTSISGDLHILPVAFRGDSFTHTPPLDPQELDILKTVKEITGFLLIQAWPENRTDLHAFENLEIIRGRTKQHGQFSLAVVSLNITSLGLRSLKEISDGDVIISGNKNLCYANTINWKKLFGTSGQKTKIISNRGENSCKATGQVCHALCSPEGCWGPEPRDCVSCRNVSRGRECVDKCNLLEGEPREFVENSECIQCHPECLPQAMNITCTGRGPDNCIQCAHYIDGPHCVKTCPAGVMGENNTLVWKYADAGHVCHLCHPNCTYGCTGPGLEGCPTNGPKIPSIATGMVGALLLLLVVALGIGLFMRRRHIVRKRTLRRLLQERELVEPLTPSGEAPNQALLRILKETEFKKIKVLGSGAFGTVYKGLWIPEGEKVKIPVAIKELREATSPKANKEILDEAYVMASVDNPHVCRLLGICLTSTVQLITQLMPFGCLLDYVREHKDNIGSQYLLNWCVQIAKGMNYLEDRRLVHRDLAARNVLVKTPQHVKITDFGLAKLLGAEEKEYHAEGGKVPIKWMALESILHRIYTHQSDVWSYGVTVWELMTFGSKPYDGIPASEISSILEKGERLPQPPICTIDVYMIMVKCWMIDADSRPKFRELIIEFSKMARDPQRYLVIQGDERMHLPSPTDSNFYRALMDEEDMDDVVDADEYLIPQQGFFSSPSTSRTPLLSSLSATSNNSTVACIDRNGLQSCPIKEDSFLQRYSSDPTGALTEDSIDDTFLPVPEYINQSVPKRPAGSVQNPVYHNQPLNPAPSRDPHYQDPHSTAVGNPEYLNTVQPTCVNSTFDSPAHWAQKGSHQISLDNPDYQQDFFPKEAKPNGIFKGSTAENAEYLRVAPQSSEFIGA", "experiment": "Inhibition of EGFR in human HeLa cells assessed as reduction in EGF-stimulated EGFR Y1068 phosphorylation at 100 nM preincubated for 10 mins followed by EGF stimulation measured after 5 mins by Western blot analysis", "type": "cell-based", "procedure,_shortened": "(§1)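 HeLa cells serum-starved overnight, pretreated with compound for 10 min, then stimulated with EGF at 10 ng mL-1 for 5 min. Lysis in boiling SDS sample buffer, protein quantified, equal protein boiled 5 min and run on SDS-PAGE. Transfer to PVDF, Western blot for EGFR/pEGFR (Tyr1068), AKT/pAKT (Ser473, Thr308), ERK1/2/pERK1/2 (Thr202/Tyr204) and GAPDH, with ECL detection.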"}, "[2]": {"biological_target": "Epidermal growth factor receptor (Homo sapiens) (UniProt P00533)", "experiment": "Inhibition of EGFR in human HeLa cells assessed as reduction in EGF-stimulated ERK1/2 phosphorylation at T202/Y204 at 100 nM preincubated for 10 mins followed by EGF stimulation measured after 5 mins by Western blot analysis", "type": "cell-based", "procedure,_shortened": "as §1"}, "[3]": {"test_system": "HeLa", "experiment": "Inhibition of PI3K in human HeLa cells assessed as reduction in EGF-stimulated AKT phosphorylation at S473 at 100 nM preincubated for 10 mins followed by EGF stimulation measured after 5 mins by Western blot analysis", "type": "cell-based", "procedure,_shortened": "as §1"}, "[4]": {"test_system": "HeLa", "experiment": "Inhibition of PI3K in human HeLa cells assessed as reduction in EGF-stimulated AKT phosphorylation at T308 at 100 nM preincubated for 10 mins followed by EGF stimulation measured after 5 mins by Western blot analysis", "type": "cell-based", "procedure,_shortened": "as §1"}, "[5]": {"experiment": "Electrophilicity towards N-alpha-acetyl lysine in 100 mM pH 8.1 phosphate buffer assessed as 3-hydroxy-1-(pyridin-2-yl)prop-2-en-1-one formation using 10 fold excess N-alpha-acetyl lysine at 25 degC by NMR spectrscopy", "type": "physicochemical", "procedure,_shortened": "(§2)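 NMR kinetics of the model electrophile with and without Nα-acetyl lysine, set up as in the glutathione protocol. Phosphate-buffered D2O (100 mM) was at pH 8.1. Electrophile diluted from a 200 mM DMSO-d6 stock; lysine solution freshly prepared in the same buffer.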"}, "[6]": {"experiment": "Glutathione reactivity assessed as formation of (2S)-2-amino-5-((2R)-1-(carboxymethylamino)-3-(1-methoxy-3-oxo-3-(pyridin-2-yl)propylthio)-1-oxopropan-2-ylamino)-5-oxopentanoic acid in presence of pH 7.4 at 25 degC by NMR based method", "type": "physicochemical", "conditions": "gsh"}, "[7]": {"experiment": "Electrophilicity towards N-alpha-acetyl lysine in 100 mM pH 8.1 phosphate buffer assessed as (S)-2-acetamido-6-(3-oxo-3-(pyridin-2-yl)prop-1-enylamino)hexanoic acid formation using 10 fold excess N-alpha-acetyl lysine at 25 degC by NMR spectrscopy", "type": "physicochemical", "procedure,_shortened": "as §2"}, "[8]": {"experiment": "Electrophilicity towards N-alpha-acetyl lysine in 100 mM pH 7.4 phosphate buffer using 10 fold excess N-alpha-acetyl lysine at 25 degC by NMR spectrscopy", "type": "physicochemical", "procedure,_shortened": "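Model electrophile with tenfold excess Nα-acetyl lysine in 100 mM phosphate buffer, pH 7.4, at 25 °C. Set up as in the glutathione NMR kinetics (1.0 mM electrophile from DMSO-d6 stock, buffered D2O).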"}, "[9]": {"experiment": "Glutathione reactivity assessed as formation of (2S)-2-amino-5-((2R)-1-(carboxymethylamino)-3-(1-methoxy-3-oxo-3-(pyridin-2-yl)propylthio)-1-oxopropan-2-ylamino)-5-oxopentanoic acid in presence of pH 7.4 at 37 degC by NMR based method", "type": "physicochemical", "conditions": "gsh"}, "[10]": {"test_system": "HeLa", "experiment": "Inhibition of PI3K in human HeLa cells assessed as reduction in EGF-stimulated AKT phosphorylation at S473 at 1 to 100 nM preincubated for 10 mins followed by EGF stimulation measured after 5 mins by Western blot analysis", "type": "cell-based", "procedure,_shortened": "(§3)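 HeLa cells were serum-starved overnight, pretreated with compound for 10 min, then stimulated with 10 ng mL-1 EGF for 5 min. Lysis was in boiling SDS sample buffer, with protein quantified at 660 nm. Equal protein was resolved by SDS-PAGE and Western blotted for pEGFR Tyr1068, pAKT Ser473/Thr308, and pERK1/2 Thr202/Tyr204 with total proteins and GAPDH, detected by ECL.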"}, "[11]": {"test_system": "HeLa", "experiment": "Inhibition of PI3K in human HeLa cells assessed as reduction in EGF-stimulated AKT phosphorylation at T308 at 1 to 100 nM preincubated for 10 mins followed by EGF stimulation measured after 5 mins by Western blot analysis", "type": "cell-based", "procedure,_shortened": "as §3"}}, "note": "Activity calls are given as the source filed them. No cut-off for these calls is given here.", "data": [{"compound": "COC[C@H]1OC(=O)c2coc3c2[C@@]1(C)C1=C(C3=O)[C@@H]2CCC(=O)[C@@]2(C)C[C@H]1OC(C)=O", "values": [{"measurement": "inhibition", "setting": "[1]", "value": "inactive"}, {"measurement": "inhibition", "setting": "[2]", "value": "inactive"}, {"measurement": "inhibition", "setting": "[3]", "value": "Active"}, {"measurement": "inhibition", "setting": "[4]", "value": "Active"}]}, {"compound": "CO/C=C/C(=O)c1ccccn1", "values": [{"measurement": "t1/2", "setting": "[5]", "value": 1440, "unit": "min"}, {"measurement": "t1/2", "setting": "[6]", "value": 13, "unit": "min"}, {"measurement": "t1/2", "setting": "[7]", "value": 60, "unit": "min"}, {"measurement": "Activity", "setting": "[8]", "value": "Not Active"}, {"measurement": "t1/2", "setting": "[9]", "value": 5.4, "unit": "min"}]}, {"compound": "CC(C)C(=O)Nc1cc(N)c2c3c(cc(C(=O)CCO)nc13)C=N2", "values": [{"measurement": "inhibition", "setting": "[10]", "value": "inactive"}, {"measurement": "inhibition", "setting": "[11]", "value": "inactive"}]}]}
